High-throughput results: PubChem, The Scripps Research Institute Molecular Screening Center
TCR CD3 inh = blocks the human TCR-CD3 interaction | TAMRA-labeled TCR probe fluorescence, biochemical | 360,000 compounds, 0.37% hits | AID 651800 | inhibition, % at 9.4 µM;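 also: recombinant mutant TCR 2C K166C tagged with TAMRA read by polarization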
SIAE primary = blocks human sialic acid acetylesterase | AID 1053197 | inhibition, % at 9.66 µM | 370,000 compounds, 0.69% hits | SIAE FP-Rh probe binding, fluorescence polarization;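 active = inhibition above a cutoff: mean of compounds within the control limits plus 3 SD of those, cut at about 17% in these data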
Target sequence (Q9HAT2 whole entry, looked up): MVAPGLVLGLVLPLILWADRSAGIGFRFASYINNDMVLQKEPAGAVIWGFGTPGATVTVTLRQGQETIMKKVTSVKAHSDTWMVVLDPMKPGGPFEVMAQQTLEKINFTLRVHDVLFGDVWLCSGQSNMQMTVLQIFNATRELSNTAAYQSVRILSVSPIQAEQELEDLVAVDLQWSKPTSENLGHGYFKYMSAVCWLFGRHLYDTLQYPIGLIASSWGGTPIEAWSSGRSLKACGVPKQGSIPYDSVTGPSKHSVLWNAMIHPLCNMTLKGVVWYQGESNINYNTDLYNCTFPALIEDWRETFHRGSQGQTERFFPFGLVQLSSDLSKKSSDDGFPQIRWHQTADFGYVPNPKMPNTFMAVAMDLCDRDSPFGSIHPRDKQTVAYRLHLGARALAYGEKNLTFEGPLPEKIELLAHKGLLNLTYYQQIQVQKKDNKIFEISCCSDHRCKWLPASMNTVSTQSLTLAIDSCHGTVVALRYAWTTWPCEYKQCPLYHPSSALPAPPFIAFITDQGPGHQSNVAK
PRMT1 FP inh = blocks human protein arginine methyltransferase 1 | Q99873 | inhibition, % at 2.79 µM | AID 652257 | recombinant PRMT1, activity-based probe fluorescence polarization | 370,000 compounds, 1.3% hits;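 active = inhibition above about 21% made by adding two undisclosed values, limit read from the data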
ABHD4 inh = ABHD4 (mouse) inhibition, primary FP screen | inhibition, % at 8.92 µM | purified mABHD4, FP-Rh probe fluorescence polarization | 370,000 compounds, 0.54% hits;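 active = inhibition exceeding the mean over every tested compound plus 3 SD, cut at about 30% in these data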
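Test system: mABHD4 protein; Read-out basis: % inhibition; Incubation: 45 min + 60 min at 25 °C; Repeats: single replicate; Technique: fluorescence polarization with parallel and perpendicular emission, 525/598 nm; Compound: 8.92 µM, single dose; Benchmarks: full inhibition S159A mutant plus DMSO, zero as sample-well median.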
rCAG RNA binder = r(CAG) repeat RNA binding; TO-PRO-1 dye displacement fluorescence; 370,000 compounds, 1.3% hits; AID 651821; inhibition, % at 3 µM;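 active = inhibition above the plate cutoff, the mean of all test compounds on that plate plus 3 SD, cut at about 35% in these data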;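 also: higher means more dye released from RNA so lower well fluorescence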
HTRA1 inh = inhibitors of human serine peptidase HTRA1 | Q92743 | recombinant HTRA1, FP-rhodamine activity-based probe, fluorescence polarization | inhibition, % at 5.96 µM | 340,000 compounds, 0.5% hits | AID 504803; in the data active = inhibition above about 36%
BSA probe FL = BSA probe counter-screen for TCR-CD3 inhibitors; AID 652035; 1,200 compounds, 10% hits; shares compounds with TCR CD3 inh; inhibition, % at 9.4 µM; TAMRA-labeled BSA probe fluorescence counterscreen; in the data active = inhibition above about 23%
TCR-CD3 conf = confirmation of human TCR-CD3 interaction inhibitors; TAMRA-labeled TCR probe fluorescence binding assay; 1,200 compounds, 48% hits; inhibition, % at 9.4 µM; shares compounds with TCR CD3 inh
rCAG binder conf = r(CAG) RNA repeat binding, confirmation; shares compounds with rCAG RNA binder; TO-PRO-1 dye displacement fluorescence; inhibition, % at 3 µM; 4,300 compounds, 70% hits;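 active = inhibition above a per-plate cutoff, the mean inhibition of sample wells plus 3 SD, cut at about 35% in these data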;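 also: loss of TO-PRO-1 fluorescence as compound displaces dye from 1x1 AA loop RNA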
dCAG dye counter = counter-screen for rCAG RNA binders: DNA CAG dye complex inhibitors. shares compounds with rCAG RNA binder. inhibition, % at 3 µM. d(CAG) DNA oligo TO-PRO-1 dye displacement, fluorescence. 4,300 compounds, 94% hits;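 active = inhibition above its plate's cutoff, the mean test-well inhibition plus 3 SD, cut at about 4.8% in these data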;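 also: hits displace the dye from DNA and so lower well fluorescence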
PRMT1 confirm = PRMT1 (human) inhibition, FP confirmation. shares compounds with PRMT1 FP inh. 3,300 compounds, 42% hits. recombinant His-PRMT1, activity-based probe fluorescence polarization. inhibition, % at 2.79 µM. AID 687036;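 active = mean inhibition across replicates above the hit cutoff derived for the earlier primary screen, cut at about 22% in these data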
ABHD4 confirm = confirmation of mouse ABHD4 inhibitors. inhibition, % at 8.92 µM. purified mABHD4, FP-Rh probe fluorescence polarization. AID 720658. shares compounds with ABHD4 inh. 1,800 compounds, 55% hits;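 active = mean inhibition across replicates above the hit cutoff set in the primary screen, cut at about 30% in these data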
SIAE confirm = human SIAE inhibition, confirmation; shares compounds with SIAE primary; SIAE FP-Rh activity-based probe, fluorescence polarization; inhibition, % at 9.66 µM; 2,300 compounds, 13% hits; AID 1117263;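 active = mean inhibition of the replicates above the hit cutoff set in the primary screen, cut at about 17% in these data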;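 also: inhibitors lower polarization as more probe stays unbound to SIAE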
Each line names hits and unclear results; the compound was inactive in the other large screens (follow-up assays come after a bar, where shown). Shown are actives, neighbours in structure and some others; about 3.5% of the full set was active somewhere. Rule as the data show it, unless noted: active = inhibition above about 19%; inactive = the rest.

CN(C)c1ccccc1-c1cc(NC=O)c2ncc(-c3cccc(C(F)(F)F)c3)n2c1	TCR CD3 inh 37, SIAE primary 31, PRMT1 FP inh 135, ABHD4 inh 73 (no result: HTRA1 inh) | BSA probe FL inactive | TCR-CD3 conf inactive | PRMT1 confirm 25
O=C(CSc1ccc(-c2ccco2)nn1)N1CCCCCC1	none
C/C(=N\NC(=S)NCCc1ccccc1)c1ccc(O)cc1O	TCR CD3 inh 28, SIAE primary 17 | BSA probe FL inactive | TCR-CD3 conf inactive | SIAE confirm 20
O=C(N/N=C\c1c(O)ccc2ccccc12)c1ccc(Cn2cccn2)o1	TCR CD3 inh 24, SIAE primary 24 | BSA probe FL inactive | TCR-CD3 conf 25 | SIAE confirm inactive
CCOC(=O)CC[C@@]1(C(=O)OCC)C[C@@H](CC(=O)N2CCCC2)C(=O)N2CCCC=C21	none (no result: TCR CD3 inh, HTRA1 inh)
Nc1cccc2cc(S(=O)(=O)O)ccc12	TCR CD3 inh 27, SIAE primary 20, PRMT1 FP inh 34, ABHD4 inh 64 | BSA probe FL inactive | TCR-CD3 conf inactive | PRMT1 confirm inactive | SIAE confirm inactive
O=C1CCC[C@H]2C[C@H](NCc3ccc(F)cc3F)CC[C@]23CCCN13	none (no result: TCR CD3 inh, rCAG RNA binder, HTRA1 inh)
O=C(CSc1nnc(-c2ccc(O)cc2)n1Cc1ccco1)c1cccs1	none
CCOc1ccccc1/C=N/NC(=O)c1cccc(S(=O)(=O)N(CC)CC)c1	none
NC1=NS(=O)(=O)Nc2ccccc21	none (no result: TCR CD3 inh, rCAG RNA binder, HTRA1 inh)
O=Cc1ccc(-c2ccccc2C(=O)O)o1	none
N/C(=N\N=C\c1ccnc2ccccc12)SC1CC(=O)N(c2ccc(Br)cc2)C1=O (stereo not drawn)	none
COc1cccc(-c2cc3nc(-c4ccccc4)cc(N4CCN(C(=O)c5ccoc5)CC4)n3n2)c1	none
CCC(COC)Oc1cc(NCc2ccccc2)c2ncn(C(C)C)c2c1 (stereo not drawn)	none
CCOc1cccc(C(c2c(C)n(C)n(-c3ccccc3)c2=O)c2c(C)n(C)n(-c3ccccc3)c2=O)c1OC	none
CC(C)(C)N1Cc2nnn(CC3CCCCC3)c2-c2ccccc2S1(=O)=O	none (no result: TCR CD3 inh, HTRA1 inh)
CC(=O)[C@@]1(O)Cc2c(O)c3c(c(O)c2[C@H](O[C@H]2C[C@H](N)[C@H](O)[C@H](C)O2)C1)C(=O)c1ccccc1C3=O	TCR CD3 inh 175, SIAE primary 81, PRMT1 FP inh 169, ABHD4 inh 101 (no result: HTRA1 inh) | BSA probe FL active | TCR-CD3 conf 167 | PRMT1 confirm 153 | SIAE confirm 81
O=C(c1ccc(-c2ccc(Cl)cc2)o1)N1CCN(c2ccc([N+](=O)[O-])cc2Cl)CC1	none
Cc1nn(C)c(C)c1N1C(=O)c2cccc3c(N)ccc(c23)C1=O	TCR CD3 inh 49, SIAE primary 28, PRMT1 FP inh 180, ABHD4 inh 43 | BSA probe FL 57 | TCR-CD3 conf 47 | ABHD4 confirm 39 | SIAE confirm 21
CC(C)=CCC[C@@]1(C(=O)O)[C@H]2CC=C(CO)[C@@H]1CC/C(C)=C/CC/C(C)=C/C2	none (no result: TCR CD3 inh, HTRA1 inh)
O=C(Nc1ccccc1C(F)(F)F)OCCN1C(=O)CCC12CCC(c1ccccc1)CC2 (stereo not drawn)	none (no result: TCR CD3 inh, HTRA1 inh)
CN(C)c1ccc(C=Cc2nccc3ccccc23)cc1	TCR CD3 inh 157, SIAE primary 131, PRMT1 FP inh 139, ABHD4 inh 112 (no result: HTRA1 inh) | BSA probe FL 145 | TCR-CD3 conf 88 | PRMT1 confirm 61 | ABHD4 confirm 85 | SIAE confirm 20
O=c1c(O)c(-c2ccc(O)c(O)c2)oc2cc(O)cc(O)c12	TCR CD3 inh 19, SIAE primary 18, ABHD4 inh 34, rCAG RNA binder 36 | BSA probe FL inactive | TCR-CD3 conf inactive | rCAG binder conf inactive | dCAG dye counter 8.1 | ABHD4 confirm 33 | SIAE confirm inactive
Cc1ccc(N2C(=O)C(c3c(C)[nH]n(-c4ccccc4)c3=O)(C(F)(F)F)C3=C2CC(C)(C)CC3=O)cc1 (stereo not drawn)	none
COc1cccc(CN[C@@H]2CC[C@@]34CCCN3C(=O)CCC[C@H]4C2)c1	none (no result: TCR CD3 inh, rCAG RNA binder, HTRA1 inh)
COc1cccc(NC(=O)CCC(=O)Nc2cccc(OC)c2)c1	none
Nc1cc2nc3ccccc3oc-2cc1=O	TCR CD3 inh 23, SIAE primary 20, PRMT1 FP inh 24, ABHD4 inh 47 | BSA probe FL inactive | TCR-CD3 conf inactive | ABHD4 confirm inactive | SIAE confirm inactive
Cc1ccc(N(C)c2nc(N)nc(N)c2N=O)cc1	TCR CD3 inh 197, SIAE primary 52, PRMT1 FP inh 173, ABHD4 inh 85 (no result: HTRA1 inh) | BSA probe FL active | TCR-CD3 conf 198 | SIAE confirm 95
O=C1CCC(=O)c2ccc3c4c(ccc1c24)CC3	TCR CD3 inh 34, SIAE primary 19, PRMT1 FP inh 27, rCAG RNA binder 49 | BSA probe FL inactive | TCR-CD3 conf inactive | rCAG binder conf inactive | dCAG dye counter inactive | PRMT1 confirm inactive | SIAE confirm inactive
CN(C)C(=O)c1cccc(-c2cnc3c(NC=O)cc(-c4ccccc4N(C)C)cn23)c1	TCR CD3 inh 42, SIAE primary 29, PRMT1 FP inh 137, ABHD4 inh 74 (no result: HTRA1 inh) | BSA probe FL inactive | TCR-CD3 conf inactive | PRMT1 confirm 29 | ABHD4 confirm 71 | SIAE confirm inactive
Fc1ccc(-n2c(-c3ccc4ccccc4n3)n[nH]c2=S)cc1Cl	none
CCN(CC)S(=O)(=O)c1cccc(C(=O)N/N=C/c2ccc(O)c(O)c2O)c1	TCR CD3 inh 31, SIAE primary 34, PRMT1 FP inh 27, ABHD4 inh 42, rCAG RNA binder 53 | BSA probe FL inactive | TCR-CD3 conf 29 | rCAG binder conf 55 | dCAG dye counter 24 | ABHD4 confirm 52 | SIAE confirm inactive
Cc1cc(-c2csc(NC(=O)C3=COCCO3)n2)c(C)n1C	TCR CD3 inh 22, SIAE primary 26 | BSA probe FL inactive | TCR-CD3 conf inactive | SIAE confirm inactive
O=C(N/N=C/c1cc(Br)cc(Br)c1O)c1cccc(N2CCCC2=O)c1	TCR CD3 inh 37, SIAE primary 41 | BSA probe FL inactive | TCR-CD3 conf 48 | SIAE confirm 20
O=C(NNC(=O)c1ccc2ccccc2c1O)Nc1ccc(F)cc1	TCR CD3 inh 32, SIAE primary 26 | BSA probe FL inactive | TCR-CD3 conf 29 | SIAE confirm inactive
